Experimental data taken from ChEMBL document CHEMBL3525966, “Compartmental and enzyme kinetic modeling to elucidate the biotransformation pathway of a centrally acting antitrypanosomal prodrug” (Drug Metab Dispos, 2013).

Legend:
Hepatocyte = assay: Biotransformation in sandwich-cultured human hepatocytes assessed as depletion of compound at 10 uM after 4 hrs of incubation by HPLC-MS/MS analysis; format: ADME, cell-based
Outline: (§1)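 Sandwich-cultured hepatocytes were used on day 5 (human) or day 4 (rat) and rinsed with warm phenol-red-free DMEM. They were then exposed to 10 µM DB868 (0.1–0.2% DMSO) at 37°C. Medium and methanol/water cell lysates were collected at 0.5, 2, 4 and 24 h. Analytes were quantified by HPLC/MS/MS with deuterated internal standards; protein by Bradford. Replicates: 6 (human) or 4 (rat).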

[1] = Drug metabolism in sandwich-cultured rat hepatocytes assessed as (Z)-N'-hydroxy-6-(5-(5-((Z)-N'-methoxycarbamimidoyl)pyridin-2-yl)furan-2-yl)nicotinimidamide at 10 uM after 4 hrs of incubation by HPLC-MS/MS analysis; format: ADME, cell-based, Hepatocyte; outline: as §1
Cytochrome P450 1A2 [2] = biological target: T1, Cytochrome P450 1A2 (Homo sapiens, UniProt P05177); assay: Prodrug conversion assessed as human recombinant CYP1A2-mediated (Z)-N'-hydroxy-6-(5-(5-((Z)-N'-methoxycarbamimidoyl)pyridin-2-yl)furan-2-yl) nicotinimidamide formation at 5 uM […] by HPLC-UV chromatogram; format: ADME; conditions: recombinant enzyme, 3 h
T1 sequence (P05177 whole entry): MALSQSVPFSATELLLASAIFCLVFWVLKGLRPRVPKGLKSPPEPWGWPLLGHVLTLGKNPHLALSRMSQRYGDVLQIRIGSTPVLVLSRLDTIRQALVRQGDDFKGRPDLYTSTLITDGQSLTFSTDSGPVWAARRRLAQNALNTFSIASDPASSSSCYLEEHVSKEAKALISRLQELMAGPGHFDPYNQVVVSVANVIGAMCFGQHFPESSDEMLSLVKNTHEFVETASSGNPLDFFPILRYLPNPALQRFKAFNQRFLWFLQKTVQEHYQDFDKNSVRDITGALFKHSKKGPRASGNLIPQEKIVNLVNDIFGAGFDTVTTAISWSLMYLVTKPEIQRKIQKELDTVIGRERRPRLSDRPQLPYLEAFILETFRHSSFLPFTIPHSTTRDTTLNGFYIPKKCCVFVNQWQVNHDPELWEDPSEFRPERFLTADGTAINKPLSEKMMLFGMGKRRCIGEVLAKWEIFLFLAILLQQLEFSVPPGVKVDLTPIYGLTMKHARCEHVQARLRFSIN

[3] = Drug metabolism in sandwich-cultured rat hepatocytes assessed as DB829 at 10 uM after 24 hrs of incubation by HPLC-MS/MS analysis; format: ADME, cell-based, Hepatocyte; outline: as §1
[4] = Drug metabolism in sandwich-cultured human hepatocytes assessed as DB829 at 10 uM after 24 hrs of incubation by HPLC-MS/MS analysis; format: ADME, cell-based, Hepatocyte; outline: as §1
Cytochrome P450 1A2 [5] = biological target: T2, Cytochrome P450 1A2 (Rattus norvegicus, UniProt P04799); assay: Prodrug conversion assessed as rat recombinant CYP1A2-mediated (3Z,3'Z)-6,6'-(furan-2,5-diyl)bis(N'-hydroxynicotinimidamide) formation at 5 uM after 180 mins incubation by HPLC-UV chromatogram; format: ADME; conditions: recombinant enzyme, 15 min, in the assay text read “15 mins” for “180 mins”
T2 sequence (P04799 whole entry): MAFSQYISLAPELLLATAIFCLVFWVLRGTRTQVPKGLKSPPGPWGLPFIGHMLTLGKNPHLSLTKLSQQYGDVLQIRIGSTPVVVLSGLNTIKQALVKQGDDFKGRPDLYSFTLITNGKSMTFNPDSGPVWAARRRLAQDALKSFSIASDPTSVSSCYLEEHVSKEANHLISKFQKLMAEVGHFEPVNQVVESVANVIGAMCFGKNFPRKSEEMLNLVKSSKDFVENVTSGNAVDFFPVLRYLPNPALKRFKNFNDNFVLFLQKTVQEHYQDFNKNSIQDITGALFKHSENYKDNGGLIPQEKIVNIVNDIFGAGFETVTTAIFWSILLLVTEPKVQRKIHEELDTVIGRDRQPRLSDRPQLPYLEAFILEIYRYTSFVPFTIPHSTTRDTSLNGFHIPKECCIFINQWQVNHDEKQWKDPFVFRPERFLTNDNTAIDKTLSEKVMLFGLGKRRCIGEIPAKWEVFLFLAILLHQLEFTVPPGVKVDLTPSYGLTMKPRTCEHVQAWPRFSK
Outline: (§2)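 Insect-cell-expressed human or rat P450 (with NADPH-P450 reductase, some also with cytochrome b5) at 0.1 pmol/µL in 100 mM potassium phosphate pH 7.4 with 10 mM MgCl2. DB868 (for M1) or M1 (for M2) was added at 5 µM (0.5% DMSO) and started with 2 mM NADPH. Stopped after 15 min with ice-cold acetonitrile, then HPLC-UV. Duplicate incubations.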

Liver microsome [6] = assay: Ratio of drug metabolism in […] to drug metabolism in rat hepatocytes at 10 uM after 4 hrs of incubation by HPLC-MS/MS analysis; format: ADME, cell-based, Hepatocyte
[7] = Drug metabolism in sandwich-cultured human hepatocytes assessed as fold increase in DB829 at 10 uM after 2 hrs of incubation by HPLC-MS/MS analysis; format: ADME, cell-based, Hepatocyte; outline: as §1
Cytochrome P450 3A4 = Cytochrome P450 3A4 (Homo sapiens, UniProt P08684); assay: Prodrug conversion assessed as human recombinant CYP3A4-mediated (Z)-N'-hydroxy-6-(5-(5-((Z)-N'-methoxycarbamimidoyl)pyridin-2-yl)furan-2-yl) nicotinimidamide formation at 5 uM after 180 mins incubation by HPLC-UV chromatogram; format: ADME; conditions: recombinant enzyme, 15 min, in the assay text read “15 mins” for “180 mins”; outline: as §2
Cytochrome P450 3A4, sequence (P08684 whole entry): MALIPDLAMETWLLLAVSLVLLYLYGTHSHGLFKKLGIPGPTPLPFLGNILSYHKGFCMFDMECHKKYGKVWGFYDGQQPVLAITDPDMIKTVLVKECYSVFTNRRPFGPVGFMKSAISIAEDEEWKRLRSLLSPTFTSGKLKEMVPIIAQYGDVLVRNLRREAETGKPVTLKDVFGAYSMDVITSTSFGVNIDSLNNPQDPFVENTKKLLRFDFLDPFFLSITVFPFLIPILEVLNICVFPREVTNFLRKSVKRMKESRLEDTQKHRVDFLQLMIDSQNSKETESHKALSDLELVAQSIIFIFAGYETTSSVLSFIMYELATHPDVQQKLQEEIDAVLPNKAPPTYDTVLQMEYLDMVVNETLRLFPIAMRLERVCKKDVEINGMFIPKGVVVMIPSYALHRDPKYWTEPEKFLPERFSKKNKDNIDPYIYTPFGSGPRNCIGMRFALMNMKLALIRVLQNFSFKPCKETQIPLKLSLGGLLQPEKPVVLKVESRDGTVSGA

Cytochrome P450 1A2 [8] = biological target: T2, Cytochrome P450 1A2; assay: Prodrug conversion assessed as rat recombinant CYP1A2-mediated (Z)-N'-hydroxy-6-(5-(5-((Z)-N'-methoxycarbamimidoyl)pyridin-2-yl)furan-2-yl) nicotinimidamide formation at 5 uM after 180 mins incubation by HPLC-UV chromatogram; format: ADME; conditions: recombinant enzyme, 15 min, in the assay text read “15 mins” for “180 mins”; outline: as §2
Liver microsome [9] = assay: Drug metabolism in human liver microsomes assessed as (Z)-N'-hydroxy-6-(5-(5-((Z)-N'-methoxycarbamimidoyl)pyridin-2-yl)furan-2-yl nicotinimidamide formation measured by HPLC-MS/MS analysis; format: ADME
Outline: (§3)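 M1 formation kinetics: HLM or RLM (0.5 mg/mL) in phosphate pH 7.4 with MgCl2, DB868 0.1–100 µM, started with 2 mM NADPH. Run 5 min (HLM) or 10 min (RLM) under initial-rate conditions (<20% consumption) in triplicate. Quantified by HPLC/MS/MS with d6-DB868 internal standard. Fitted to a one-enzyme (HLM) or two-enzyme (RLM) Michaelis–Menten model; Clint = Vmax/Km.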

Liver microsome [10] = assay: Prodrug conversion in human liver microsomes assessed as depletion of compound at 10 uM after 180 mins incubation by HPLC-UV chromatography; format: ADME; conditions: 3 h
Outline: (§4)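 HLM or RLM (0.5 mg/mL) were incubated in triplicate in 100 mM phosphate pH 7.4 with 10 mM MgCl2 and an NADPH-regenerating system (1 mM NADP+, glucose 6-phosphate, G6PDH). DB868 was 10 µM. Sampled up to 180 min. Prodrug and metabolites were measured by HPLC-UV at 359 nm and expressed relative to initial prodrug; DB829 LLOQ 50 nM.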

Liver microsome [11] = assay: Prodrug conversion in human liver microsomes assessed as elution time at 10 uM after 180 mins incubation by HPLC-UV chromatography; format: ADME; conditions: 3 h; outline: as §4
Liver microsome [12] = assay: Drug metabolism in rat liver microsomes assessed as (Z)-N'-hydroxy-6-(5-(5-((Z)-N'-methoxycarbamimidoyl)pyridin-2-yl)furan-2-yl nicotinimidamide formation measured by HPLC-MS/MS analysis; format: ADME; outline: as §3

Drug metabolism (Hepatocyte): metabolite_detected
Drug metabolism [1]: metabolite_detected
Drug metabolism (Cytochrome P450 1A2 [2]): metabolite_detected
Drug metabolism [3]: metabolite_detected
Drug metabolism [4]: metabolite_detected
Drug metabolism (Cytochrome P450 1A2 [5]): metabolite_detected
Ratio (Liver microsome [6]): 25
fold change (FC) [7]: 13
Drug metabolism (Cytochrome P450 3A4): metabolite_detected
Drug metabolism (Cytochrome P450 1A2 [8]): metabolite_detected
Km (Liver microsome [9]): 11 µM
Drug metabolism (Liver microsome [10]): 100%
Retention_time (Liver microsome [11]): 18.5 min
Km (Liver microsome [12]): 0.5 µM
SMILES: CO/N=C(\N)c1ccc(-c2ccc(-c3ccc(/C(N)=N/OC)cn3)o2)nc1.Cl
